# Measurements gathered from unrelated publications.
# Lines come from different studies, so protocols differ.
# Organism: Plasmodium falciparum
# Observed: parasite growth
SMILES,test,system,conditions,EC50 [µM]
COc1cc2[nH]c(C)c(-c3ccc(Oc4ccc(OC(F)(F)F)cc4)cc3)c(=O)c2cc1Cl,SYBR Green,TM90,"72 h, drug-resistant strain, blood stage",0.001
CN1CCCN(S(=O)(=O)c2ccc(-c3ccc4ncnc(Nc5ccc(OCc6cccc(F)c6)c(Cl)c5)c4c3)cc2)CC1,SYBR Green,W2,"drug-resistant strain, blood stage",0.052
C[C@@H]1C[C@@H]([C@H](O)CC2CC(=O)NC(=O)C2)C(=O)[C@@H](C)C1,SYBR Green,3D7,blood stage,0.2
Cc1cc(N[C@H]2CCc3ccc(Cl)cc3C2)n2nc(C(C)(F)F)nc2n1,,HB3,"drug-resistant strain, blood stage",0.00047
OC(c1cc(C(F)(F)F)nc2c(C(F)(F)F)cccc12)C1CCCCN1 (stereo not shown),SYBR Green,3D7,,0.0203
Cc1cc(NC2Cc3cc(F)c(F)cc3C2)n2nc(C(C)(F)F)nc2n1,,DD2,"drug-resistant strain, blood stage",0.043
N#Cc1c(F)cccc1N1CCN(c2ccc(O)cc2)CC1,SYBR Green,3D7,72 h,> 12.5
CCN(CC)CCCC(C)Nc1ccnc2cc(Cl)ccc12 (stereo not shown),SYBR Green,TM90,"72 h, drug-resistant strain, blood stage",0.089
Fc1cccc(COc2ccc(Nc3ncnc4ccc(-c5cccc(N6CCOCC6)c5)cc34)cc2Cl)c1,SYBR Green,W2,"drug-resistant strain, blood stage",0.68
Cc1cc(Nc2ccc(Cl)c(Cl)c2)n2nc(C)nc2n1,SYBR Green,3D7,,0.106
